Measurements of several laboratories.
Each line is one published result; the experiments were not run side by side.
KIT A829P: Mast/stem cell growth factor receptor Kit (KIT, Homo sapiens, UniProt P10721, A829P)
KIT D816V: Mast/stem cell growth factor receptor Kit (KIT, Homo sapiens, UniProt P10721, D816V)
KIT T670I/V559D: Mast/stem cell growth factor receptor Kit (KIT, Homo sapiens, UniProt P10721, T670I/V559D)
KIT L576P: Mast/stem cell growth factor receptor Kit (KIT, Homo sapiens, UniProt P10721, L576P)
KIT autoinhibited: Mast/stem cell growth factor receptor Kit, autoinhibited (KIT, Homo sapiens, UniProt P10721)
KIT: Mast/stem cell growth factor receptor Kit (KIT, Homo sapiens, UniProt P10721)
KIT D816H: Mast/stem cell growth factor receptor Kit (KIT, Homo sapiens, UniProt P10721, D816H)
KIT V559D: Mast/stem cell growth factor receptor Kit (KIT, Homo sapiens, UniProt P10721, V559D)
KIT V559D/V654A: Mast/stem cell growth factor receptor Kit (KIT, Homo sapiens, UniProt P10721, V559D/V654A)

Structure (SMILES) | target | observed | technique | concentration | remaining binding [%]
O=C(N1CCS(=O)(=O)CC1)N1C[C@H](c2ccc(OC(F)(F)F)cc2)C[C@H](c2nc(C3CC3)no2)C1 | KIT A829P | cell-free assay | competition with immobilised ligand | 1 µM | 100
CCN1CCN(Cc2ccc(C(=O)Nc3ccc(C)c(Oc4ccc5c(c4)CC(=O)N5)c3)cc2C(F)(F)F)CC1 | KIT A829P | binding | competition with immobilised ligand | 1 µM | 100
CC(C)(C)c1ccc(-c2nc(CBr)nn2-c2cccc(O)c2)cc1 | KIT D816V | cell-free assay | competition with immobilised ligand | 10 µM | 95
O=C(c1ccc(Nc2ncc(Cl)c(-c3cc4ccccc4s3)n2)cc1)N1CCC(N2CCCC2)CC1 | KIT D816V | binding | competition with immobilised ligand | 1 µM | 13
C[C@@H](c1ccc(-n2cnc3c(N)ncnc32)cc1)N1CCc2nn(C)c(Cc3ccccc3)c2C1=O | KIT T670I/V559D | binding | competition with immobilised ligand | 0.1 µM | 99
COc1ccc2cc(OCC3(C(=O)O)CN(C(=O)c4ccc(F)cc4)C3)ccc2c1 | KIT T670I/V559D | cell-free assay | competition with immobilised ligand | 1 µM | 100
C=CC(=O)N1CCC(C(=O)NCC(=O)N2CCN(c3nc(-c4cnc(N)nc4C(F)F)nc(N4CCOCC4)n3)CC2)CC1 | KIT D816V | binding | competition with immobilised ligand | 1 µM | 79
F[C@@H]1CCN(c2nccc(-c3cnn4ncccc34)n2)C1 | KIT L576P | binding |  | 1 µM | 92
CCC(=O)N[C@@H]1CC[C@H](C(=O)N(C)c2ccc(-c3nc4ccccc4o3)cc2)C1 | KIT autoinhibited | cell-free assay | competition with immobilised ligand | 1 µM | 93
COc1cnc(Nc2cccc(S(N)(=O)=O)c2)nc1N1CCN(c2ccccc2)C(=O)C1 | KIT T670I/V559D | binding | competition with immobilised ligand | 1 µM | 100
CC1CCCN1c1nccc(-c2cnn3ncccc23)n1 (stereo not shown) | KIT L576P | binding |  | 1 µM | 100
c1cncc(-c2cccc(Nc3nccc(NC4CCCCC4)n3)c2)c1 | KIT | binding | competition with immobilised ligand | 10 µM | 3.8
C[C@H]1CCN(c2nccc(-c3cnn4ncccc34)n2)C1 | KIT T670I/V559D | binding |  | 1 µM | 98
Nc1ncc2c(n1)-c1c([nH]c3ccc(C#CC4CC4)cc13)CCCC2 | KIT T670I/V559D | binding | competition with immobilised ligand | 1 µM | 94
C[C@@H](c1cccc(C#N)c1)n1cc(Cl)cc(C(N)=O)c1=N | KIT D816H | cell-free assay | competition with immobilised ligand | 1 µM | 100
CN(C)c1nccc(-c2cnc3ncccn23)n1 | KIT D816H | binding |  | 1 µM | 52
O=C(NCCCN1CCOCC1)c1ccc(Nc2nccc(-c3cc4ccccc4s3)n2)cc1 | KIT V559D | binding | competition with immobilised ligand | 1 µM | 26
O=C(Nc1c[nH]nc1C(=O)NC1CCNCC1)c1cc(F)cc(F)c1 | KIT D816V | binding | competition with immobilised ligand | 1 µM | 100
Cc1cc(NC(=O)c2cccc(S(F)(F)(F)(F)F)c2)cc(-n2ccn3nc(-c4cccnc4)cc23)c1 | KIT autoinhibited | cell-free assay | competition with immobilised ligand | 1 µM | 70.3

Structure (SMILES) | target | observed | technique | concentration | remaining binding [%]
CNC(=O)[C@@H]1CC[C@@H](n2c(-c3ccc4cnccc4c3)nc3ccc(C(=O)NCc4cccc(C(N)=O)c4)cc32)C1 | KIT V559D/V654A | binding | competition with immobilised ligand | 1 µM | 96
O=C(NCCCN1CCOCC1)c1ccc(Nc2ncc(Cl)c(-c3ccc(Cl)s3)n2)cc1 | KIT | binding | competition with immobilised ligand | 1 µM | 0.05
Cc1cnn2ncc(-c3ccnc(N(C)C)n3)c2c1 | KIT T670I/V559D | binding |  | 1 µM | 100
CN(C)C(=O)Cn1cc(-c2nc(C3(c4ccc(-c5cnc(N)nc5)cc4)CC3)no2)cn1 | KIT | cell-free assay | competition with immobilised ligand | 1 µM | 93
O=C(NCC1CCOCC1)c1n[nH]cc1NC(=O)c1c(F)cccc1F | KIT autoinhibited | binding | competition with immobilised ligand | 1 µM | 100
CN1CCN(c2ccc(Nc3nccc(-c4cccc([N+](=O)[O-])c4)n3)cc2C(F)(F)F)CC1 | KIT L576P | binding |  | 10 µM | 0.05
O=C(c1ccc(Nc2ncc(Cl)c(-c3ccc(Cl)s3)n2)cc1)N1CCC(N2CCCC2)CC1 | KIT T670I/V559D | binding | competition with immobilised ligand | 1 µM | 0.75
N[C@H]1CCN(c2nccc(-c3cnn4ncccc34)n2)C1 | KIT V559D | binding |  | 1 µM | 87
COc1cnc(Nc2cccc(S(N)(=O)=O)c2)nc1N1CCN(c2ccccc2)CC1 | KIT V559D | binding | competition with immobilised ligand | 1 µM | 94
CN(CCCC(F)(F)F)c1nccc(-c2cnn3ncccc23)n1 | KIT autoinhibited | binding |  | 1 µM | 100
O=C(c1ccc(Nc2nccc(-c3cc4ccccc4s3)n2)cc1)N1CCC(N2CCCC2)CC1 | KIT D816H | binding | competition with immobilised ligand | 1 µM | 18
Cn1cc(Cl)c2c(Oc3c(F)cc(Nc4cc(Cl)nc(N)n4)cc3F)ccnc21 | KIT A829P | cell-free assay | competition with immobilised ligand | 0.1 µM | 63
C[C@@H]1CN(c2ccc3ncc(-c4ccc5[nH]nc(C6CC6)c5c4)n3n2)C[C@H](C)O1 | KIT | binding | competition with immobilised ligand | 0.5 µM | 50
COc1ncc2cc3ccccc3nc2c1C#N | KIT L576P | cell-free assay | competition with immobilised ligand | 5 µM | 100
Cc1cnc(Nc2ccc(C(=O)N3CCC(N4CCCC4)CC3)cc2)nc1-c1cc2ccccc2s1 | KIT L576P | binding | competition with immobilised ligand | 1 µM | 1
CCCOc1ccc([C@H]2[C@H](C(=O)O)[C@@H](c3ccc4c(c3)OCO4)CN2CC(=O)Nc2c(CC)cccc2CC)cc1 | KIT V559D/V654A | cell-free assay | competition with immobilised ligand | 1 µM | 98
CN(c1nccc(-c2cnn3ncccc23)n1)C1CC1 | KIT | binding |  | 1 µM | 89
CN1CCN(c2ccc(Nc3nccc(-c4ccccc4)n3)cc2C(F)(F)F)CC1 | KIT D816H | binding |  | 10 µM | 17
